In ChEMBL document CHEMBL2331531, “Synthesis and biological evaluation of urea derivatives as highly potent and selective rho kinase inhibitors” (J Med Chem, 2013):
pIC50: −log10 of the molar value.

Key:
[1] = Aqueous solubility in potassium phosphate buffer at pH 5.5 after 24 hrs by HPLC analysis; type: physicochemical; conditions: pH 5.5, 24 h
[2] = Oral bioavailability in Sprague-Dawley rat at 2 mg/kg by LC-MS/MS analysis; type: ADME, organism-based; conditions: in vivo
[3] = Cmax in Sprague-Dawley rat at 1 mg/kg, iv by LC-MS/MS analysis; type: ADME, organism-based; parameters: dose 1 mg/kg, route intravenous; conditions: in vivo
[4] = (§1) AUC in Sprague-Dawley rat at 1 mg/kg, iv by LC-MS/MS analysis; type: ADME, organism-based, Plasma; parameters: dose 1 mg/kg, route intravenous; conditions: Sprague-Dawley, plasma
[5] = Half life in Sprague-Dawley rat at 1 mg/kg, iv by LC-MS/MS analysis; type: ADME, organism-based; parameters: dose 1 mg/kg, route intravenous; conditions: in vivo
[6] = Volume of distribution in Sprague-Dawley rat at 1 mg/kg, iv by LC-MS/MS analysis; type: ADME, organism-based; parameters: dose 1 mg/kg, route intravenous; conditions: in vivo
[7] = Clearance in Sprague-Dawley rat at 1 mg/kg, iv by LC-MS/MS analysis; type: ADME, organism-based; parameters: dose 1 mg/kg, route intravenous; conditions: in vivo
Cytochrome P450 3A4 = Cytochrome P450 3A4 (Homo sapiens, UniProt P08684); assay: Inhibition of CYP3A4 (unknown origin)-mediated midazolam hydroxylation to 1'-Hydroxymidazolam; type: ADME
Cytochrome P450 2D6 = Cytochrome P450 2D6 (Homo sapiens, UniProt P10635); assay: Inhibition of CYP2D6 (unknown origin)-mediated bufuralol hydroxylation to 4'-Hydroxybufuralol; type: ADME
Cytochrome P450 2C9 = Cytochrome P450 2C9 (Homo sapiens, UniProt P11712); assay: Inhibition of CYP2C9 (unknown origin)-mediated tolbutamide hydroxylation to hydroxy tolbutamide; type: ADME
Cytochrome P450 1A2 = molecular target: T1, Cytochrome P450 1A2 (Homo sapiens, UniProt P05177); assay: Inhibition of CYP1A2 (unknown origin)-mediated phenaceten demethylation to acetaminophen; type: ADME
T1 sequence (P05177 whole entry): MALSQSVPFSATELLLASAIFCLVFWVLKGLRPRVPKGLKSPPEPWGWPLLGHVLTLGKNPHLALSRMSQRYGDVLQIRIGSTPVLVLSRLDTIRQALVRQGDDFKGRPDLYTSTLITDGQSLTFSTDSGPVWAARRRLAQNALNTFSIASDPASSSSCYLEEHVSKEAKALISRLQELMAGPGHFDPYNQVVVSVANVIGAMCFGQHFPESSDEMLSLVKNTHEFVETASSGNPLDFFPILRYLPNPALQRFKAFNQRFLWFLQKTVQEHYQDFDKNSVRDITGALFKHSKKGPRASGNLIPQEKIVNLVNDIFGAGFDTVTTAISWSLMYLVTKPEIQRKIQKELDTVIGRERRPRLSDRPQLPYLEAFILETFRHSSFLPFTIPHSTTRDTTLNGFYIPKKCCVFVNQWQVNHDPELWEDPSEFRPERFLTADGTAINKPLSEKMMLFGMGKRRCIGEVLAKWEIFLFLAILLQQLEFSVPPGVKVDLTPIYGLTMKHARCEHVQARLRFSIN

CYP3A4 = CYP3A4 (Homo sapiens, UniProt P08684); assay: Inhibition of CYP3A4 (unknown origin)-mediated midazolam hydroxylation to 1'-Hydroxymidazolam at 10 uM relative to control; type: ADME; conditions: probe midazolam
CYP2D6 = CYP2D6 (Homo sapiens, UniProt P10635); assay: Inhibition of CYP2D6 (unknown origin)-mediated bufuralol hydroxylation to 4'-Hydroxybufuralol at 10 uM relative to control; type: ADME; conditions: probe bufuralol
CYP2C9 = CYP2C9 (Homo sapiens, UniProt P11712); assay: Inhibition of CYP2C9 (unknown origin)-mediated tolbutamide hydroxylation to hydroxy tolbutamide at 10 uM relative to control; type: ADME; conditions: probe tolbutamide
CYP1A2 = molecular target: T2, CYP1A2 (Homo sapiens, UniProt P05177); assay: Inhibition of CYP1A2 (unknown origin)-mediated phenaceten demethylation to acetaminophen at 10 uM relative to control; type: ADME; conditions: probe phenacetin (printed: phenaceten)
T2 sequence (P05177 whole entry): T1 sequence (P05177 whole entry)

[8] = molecular target: Rho-associated protein kinase 1 (Homo sapiens, UniProt Q13464); assay: Inhibition of ROCK1 (unknown origin) after 4 hrs by HTRF assay
MAP kinase p38 = MAP kinase p38 (Homo sapiens, UniProt O15264+Q15759+Q16539+P53778); assay: Inhibition of p38 (unknown origin) using biotinylated Flag-ATF2 as substrate after 30 mins by HTRF assay; type: protein assay
[9] = molecular target: Mitogen-activated protein kinase 10 (Homo sapiens, UniProt P53779); assay: Inhibition of JNK3 alpha1 (unknown origin) using biotinylated Flag-ATF2 as substrate after 15 mins by HTRF assay
[10] = molecular target: Serine/threonine-protein kinase MRCK alpha (Homo sapiens, UniProt Q5VT25); assay: Inhibition of MRCKalpha (unknown origin) using LCD-AKRRRRLSSLRA-NH2 as substrate after 75 mins by luminescence assay in presence of [33P]ATP
[11] = Inhibition of PKA (unknown origin) after 70 mins by luminescence assay; parameters: species or system Homo sapiens
[12] = Half life in human liver microsomes; type: ADME, Microsome
[13] = molecular target: Rho-associated protein kinase 2 (Homo sapiens, UniProt O75116); assay: Inhibition of ROCK2 (unknown origin) after 4 hrs by HTRF assay
[14] = Inhibition of ROCK-mediated myosin light chain bisphosphorylation in rat A7R5 cells after 1 hr by fluorescence assay in presence of L-alpha-lysophosphatidic acid; type: cell-based
Procedure, shortened: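 A7r5 cells in 20% FBS DMEM, plated 5000/well overnight, serum-starved 4 h in 0.05% FBS DMEM; compound 13333 nM to 18 nM final for 1 h, then 10 μM LPA 10 min; fixed, permeabilized, anti-ppMLC plus IR800 secondary; infrared scan, ppMLC signal normalized to TO-PRO-3 nuclear signal. IC50 as mean of two or more experiments.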

Rattus norvegicus = assay: as §1; type: ADME, organism-based, Plasma; parameters: dose 1 mg/kg, route intravenous; conditions: in vivo

Sequence of CYP2C9 (P11712 whole entry): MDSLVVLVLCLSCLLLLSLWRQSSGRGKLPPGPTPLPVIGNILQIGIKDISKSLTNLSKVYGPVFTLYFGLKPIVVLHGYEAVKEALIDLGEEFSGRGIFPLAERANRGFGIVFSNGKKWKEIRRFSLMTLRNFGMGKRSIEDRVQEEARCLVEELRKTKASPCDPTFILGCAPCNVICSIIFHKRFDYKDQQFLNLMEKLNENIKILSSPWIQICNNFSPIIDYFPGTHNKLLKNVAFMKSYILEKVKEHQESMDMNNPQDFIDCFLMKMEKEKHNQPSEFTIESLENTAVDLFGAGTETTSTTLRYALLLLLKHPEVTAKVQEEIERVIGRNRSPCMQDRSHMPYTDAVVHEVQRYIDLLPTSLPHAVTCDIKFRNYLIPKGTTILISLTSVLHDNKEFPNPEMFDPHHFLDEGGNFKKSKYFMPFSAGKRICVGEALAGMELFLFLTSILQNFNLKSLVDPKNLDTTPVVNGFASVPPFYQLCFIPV
Sequence of Cytochrome P450 2C9 (P11712 whole entry): as above
Sequence of Rho-associated protein kinase 1 (Q13464 whole entry): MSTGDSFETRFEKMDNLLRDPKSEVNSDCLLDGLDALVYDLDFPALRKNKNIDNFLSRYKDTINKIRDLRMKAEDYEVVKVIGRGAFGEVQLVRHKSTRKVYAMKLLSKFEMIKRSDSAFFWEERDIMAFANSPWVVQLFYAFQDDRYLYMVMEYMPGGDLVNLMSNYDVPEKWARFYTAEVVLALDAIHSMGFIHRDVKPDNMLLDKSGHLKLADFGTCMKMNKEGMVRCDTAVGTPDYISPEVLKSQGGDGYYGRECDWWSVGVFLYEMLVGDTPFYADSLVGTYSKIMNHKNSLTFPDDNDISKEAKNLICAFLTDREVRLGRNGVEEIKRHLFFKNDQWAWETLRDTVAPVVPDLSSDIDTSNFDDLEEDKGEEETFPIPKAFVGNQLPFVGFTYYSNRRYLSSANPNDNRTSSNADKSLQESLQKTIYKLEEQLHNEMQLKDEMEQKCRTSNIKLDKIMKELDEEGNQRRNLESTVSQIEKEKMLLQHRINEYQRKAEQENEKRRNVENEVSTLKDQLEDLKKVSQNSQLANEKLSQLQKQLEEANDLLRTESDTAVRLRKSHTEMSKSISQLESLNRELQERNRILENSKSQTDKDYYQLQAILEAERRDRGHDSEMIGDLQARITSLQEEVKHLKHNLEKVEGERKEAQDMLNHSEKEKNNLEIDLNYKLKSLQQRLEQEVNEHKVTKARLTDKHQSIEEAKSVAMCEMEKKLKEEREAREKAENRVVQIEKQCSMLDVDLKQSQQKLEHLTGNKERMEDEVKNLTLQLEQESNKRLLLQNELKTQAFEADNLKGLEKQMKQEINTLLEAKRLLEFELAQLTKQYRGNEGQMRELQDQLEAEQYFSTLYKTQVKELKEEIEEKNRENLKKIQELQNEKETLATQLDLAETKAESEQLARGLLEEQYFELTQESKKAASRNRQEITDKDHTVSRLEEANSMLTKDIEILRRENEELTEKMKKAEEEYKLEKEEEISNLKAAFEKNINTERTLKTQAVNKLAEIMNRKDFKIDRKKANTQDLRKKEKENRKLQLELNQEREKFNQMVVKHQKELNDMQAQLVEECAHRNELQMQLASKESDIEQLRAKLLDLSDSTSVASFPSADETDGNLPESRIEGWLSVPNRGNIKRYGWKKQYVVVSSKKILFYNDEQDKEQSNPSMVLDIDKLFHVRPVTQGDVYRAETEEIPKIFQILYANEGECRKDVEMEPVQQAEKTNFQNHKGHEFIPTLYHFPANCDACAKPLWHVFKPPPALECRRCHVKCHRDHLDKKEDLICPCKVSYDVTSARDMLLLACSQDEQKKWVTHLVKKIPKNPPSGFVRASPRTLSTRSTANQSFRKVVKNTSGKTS
Sequence of Rho-associated protein kinase 2 (O75116 whole entry): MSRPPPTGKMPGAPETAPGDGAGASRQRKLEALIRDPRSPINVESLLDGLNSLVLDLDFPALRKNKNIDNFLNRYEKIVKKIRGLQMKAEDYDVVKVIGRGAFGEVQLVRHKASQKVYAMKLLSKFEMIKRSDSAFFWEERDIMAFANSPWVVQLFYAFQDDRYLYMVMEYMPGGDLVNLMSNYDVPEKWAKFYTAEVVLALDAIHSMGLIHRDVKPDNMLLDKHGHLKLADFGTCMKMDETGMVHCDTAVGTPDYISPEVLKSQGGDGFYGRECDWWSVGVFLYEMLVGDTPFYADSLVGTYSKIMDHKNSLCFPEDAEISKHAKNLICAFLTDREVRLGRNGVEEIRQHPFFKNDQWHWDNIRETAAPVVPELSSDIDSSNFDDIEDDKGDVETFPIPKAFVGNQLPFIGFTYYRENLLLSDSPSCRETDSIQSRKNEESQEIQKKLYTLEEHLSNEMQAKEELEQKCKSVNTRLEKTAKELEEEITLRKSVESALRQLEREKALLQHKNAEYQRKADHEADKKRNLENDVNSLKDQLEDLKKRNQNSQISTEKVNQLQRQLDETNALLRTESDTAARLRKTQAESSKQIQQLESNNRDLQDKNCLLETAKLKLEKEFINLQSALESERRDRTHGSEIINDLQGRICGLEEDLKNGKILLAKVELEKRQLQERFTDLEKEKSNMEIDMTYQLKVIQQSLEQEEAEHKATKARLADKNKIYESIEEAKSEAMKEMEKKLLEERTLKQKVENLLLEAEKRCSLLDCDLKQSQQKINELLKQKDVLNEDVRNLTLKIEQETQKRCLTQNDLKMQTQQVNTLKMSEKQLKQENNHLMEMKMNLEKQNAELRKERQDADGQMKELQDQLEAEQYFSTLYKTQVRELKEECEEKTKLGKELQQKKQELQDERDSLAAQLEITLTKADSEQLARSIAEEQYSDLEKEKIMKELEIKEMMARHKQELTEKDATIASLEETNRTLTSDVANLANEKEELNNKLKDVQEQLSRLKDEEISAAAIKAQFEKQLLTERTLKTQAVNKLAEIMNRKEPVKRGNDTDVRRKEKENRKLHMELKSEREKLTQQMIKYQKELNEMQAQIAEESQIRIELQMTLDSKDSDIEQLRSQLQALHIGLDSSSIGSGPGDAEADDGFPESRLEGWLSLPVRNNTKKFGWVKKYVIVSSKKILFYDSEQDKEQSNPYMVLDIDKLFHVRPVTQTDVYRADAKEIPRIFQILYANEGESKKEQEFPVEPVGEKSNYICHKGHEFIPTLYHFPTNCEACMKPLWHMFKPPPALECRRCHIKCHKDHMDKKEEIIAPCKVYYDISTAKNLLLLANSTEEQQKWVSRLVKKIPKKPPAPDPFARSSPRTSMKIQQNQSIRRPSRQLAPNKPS
Sequence of CYP2D6 (P10635 whole entry): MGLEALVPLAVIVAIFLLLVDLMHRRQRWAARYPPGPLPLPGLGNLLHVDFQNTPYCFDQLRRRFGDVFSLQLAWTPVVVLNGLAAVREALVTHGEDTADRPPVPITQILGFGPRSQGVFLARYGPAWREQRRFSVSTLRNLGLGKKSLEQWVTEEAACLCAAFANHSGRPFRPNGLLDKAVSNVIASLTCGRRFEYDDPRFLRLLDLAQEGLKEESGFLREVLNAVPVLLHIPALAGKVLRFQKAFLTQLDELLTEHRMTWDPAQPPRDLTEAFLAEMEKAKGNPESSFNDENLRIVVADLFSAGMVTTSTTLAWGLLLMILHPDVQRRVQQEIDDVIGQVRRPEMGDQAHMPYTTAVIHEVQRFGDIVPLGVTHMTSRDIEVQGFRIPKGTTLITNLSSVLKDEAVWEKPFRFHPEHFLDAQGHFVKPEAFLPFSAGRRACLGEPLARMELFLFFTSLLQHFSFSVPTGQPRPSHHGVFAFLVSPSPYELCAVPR
Sequence of Cytochrome P450 2D6 (P10635 whole entry): as above
Sequence of CYP3A4 (P08684 whole entry): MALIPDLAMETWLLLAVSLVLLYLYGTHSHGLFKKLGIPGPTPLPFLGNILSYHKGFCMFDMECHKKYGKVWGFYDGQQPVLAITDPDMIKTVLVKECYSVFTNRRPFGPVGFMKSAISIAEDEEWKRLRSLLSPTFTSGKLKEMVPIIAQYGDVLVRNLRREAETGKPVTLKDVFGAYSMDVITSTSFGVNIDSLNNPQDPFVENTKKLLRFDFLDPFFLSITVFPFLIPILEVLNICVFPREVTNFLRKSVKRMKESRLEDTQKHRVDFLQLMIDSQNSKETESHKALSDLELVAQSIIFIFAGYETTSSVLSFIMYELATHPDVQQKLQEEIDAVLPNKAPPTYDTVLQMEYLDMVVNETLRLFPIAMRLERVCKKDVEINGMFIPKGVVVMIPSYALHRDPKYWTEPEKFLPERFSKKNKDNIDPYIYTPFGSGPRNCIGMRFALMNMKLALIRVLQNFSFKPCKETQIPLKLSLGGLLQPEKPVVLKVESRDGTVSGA
Sequence of Cytochrome P450 3A4 (P08684 whole entry): as above

bioavailability [2] [%] | Cmax [3] [nM] | AUC [4] [µM·h] | half-life [5] [h] | Vd [6] [L/kg] | clearance [7] [mL/min/kg] | pIC50 (Cytochrome P450 3A4) | pIC50 (Cytochrome P450 2D6) | inhibition at 10 µM (CYP3A4) [%] | inhibition at 10 µM (CYP2D6) [%] | inhibition at 10 µM (CYP2C9) [%] | inhibition at 10 µM (CYP1A2) [%] | pIC50 [8] | IC50 (MAP kinase p38) [nM] | pIC50 [9] | pIC50 [10] | pIC50 [11] | half-life [12] [h] | pIC50 [13] | pIC50 [14] | SMILES | further results
10 | 330 | 0.2 | 1 | 14 | 176 | 4.10 | 5.52 | 34 | 85 | 35 | -29 | 8.22 | > 20000 | < 4.70 | 5.06 | 6.34 | 0.567 | 9.00 | 8.40 | COc1cccc(CN(CCN(C)C)C(=O)Nc2ccc(-c3cn[nH]c3)cc2)c1 | solubility [1]: soluble; pIC50 (Cytochrome P450 2C9): 4.52; pIC50 (Cytochrome P450 1A2): < 4.00
11 | 1100 | 1.3 | 1 | 2.6 | 30 | – | – | 53 | 83 | 65 | 9 | 8.40 | > 20000 | < 4.70 | 5.81 | 5.17 | – | 9.00 | – | CCN(Cc1cccc(OC)c1)C(=O)Nc1ccc(-c2cn[nH]c2)cc1O[C@H]1CCN(C)C1 | solubility [1]: soluble

Continued, compound first:

SMILES | bioavailability [2] [%] | Cmax [3] [nM] | AUC [4] [µM·h] | half-life [5] [h] | Vd [6] [L/kg] | clearance [7] [mL/min/kg] | pIC50 (Cytochrome P450 3A4) | pIC50 (Cytochrome P450 2D6) | inhibition at 10 µM (CYP3A4) [%] | inhibition at 10 µM (CYP2D6) [%] | inhibition at 10 µM (CYP2C9) [%] | inhibition at 10 µM (CYP1A2) [%] | pIC50 [8] | IC50 (MAP kinase p38) [nM] | pIC50 [9] | pIC50 [10] | pIC50 [11] | half-life [12] [h] | pIC50 [13] | pIC50 [14] | further results
COc1cccc(CN(CCO)C(=O)Nc2ccc(-c3cn[nH]c3)cc2)c1 | 51 | 3800 | 4.2 | 1.6 | 1 | 11.2 | 4.46 | 4.40 | 37 | 38 | 95 | -23 | 8.22 | > 20000 | < 4.70 | 5.37 | 5.52 | 0.4 | 9.00 | 7.72 | pIC50 (Cytochrome P450 2C9): 5.70; pIC50 (Cytochrome P450 1A2): < 4.00
COc1cccc(CN(C)C(=O)Nc2ccc(-c3cn[nH]c3)cc2)c1 | 48 | 2600 | 5.9 | 1 | 1.1 | 9.4 | < 4.00 | < 4.00 | 27 | 45 | 96 | 9 | 8.40 | > 20000 | < 4.70 | 5.73 | 5.74 | 0.383 | 9.00 | – | pIC50 (Cytochrome P450 2C9): 6.22; pIC50 (Cytochrome P450 1A2): < 4.00
O=C(Nc1ccc(-c2cn[nH]c2)cc1)N(CCO)Cc1ccccc1 | 46 | 1100 | – | 1.9 | 1.9 | – | – | – | 15 | 29 | 93 | 9 | 7.48 | – | – | – | 6.21 | > 2 | 7.92 | 7.23 | AUC (Rattus norvegicus): 3.6 µM·h
O=C(Nc1ccc(-c2cn[nH]c2)cc1)NC(CCO)c1cccc(F)c1 (stereo not given) | 28 | 9200 | 9.5 | 2.1 | 0.7 | 4.9 | – | – | 23 | 41 | 71 | -2 | 8.00 | > 20000 | < 4.70 | 5.19 | 6.24 | > 2 | 8.70 | 7.49 | –
